# DNMT1 block: blocks human DNA methyltransferase DNMT1 | P26358 | DNMT1 molecular beacon, Hinp1I cleavage, fluorescence | inhibition (reported as % activation of signal), % at 10 µM | 0.83% of 360,000 active | AID 588458; in the data active = inhibition above about 50%
# LMPTP block: blocks human LMPTP phosphatase | P24666 | inhibition, % at 20 µM | recombinant LMPTP-A, OMFP fluorogenic substrate, fluorescence intensity | 0.22% of 360,000 active;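 active = compounds that cut the enzyme signal by at least half of the control window in the single-dose screen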;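 also: plate controls were DMSO wells with enzyme plus substrate for no effect and substrate without enzyme for full effect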
#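 Material: LMPTP-A; amount: 0.625 nM enzyme; doses: single 20 µM dose; times: reaction 50 min, room temperature, dark; technique: fluorescence intensity of OMFP turnover product; benchmarks: no-enzyme and uninhibited controls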
# SUMO1-SIM PPI: alters human SUMO1 binding to SIM partners | P63165 | SUMO1 binding to a labelled peptide, TR-FRET, 1 h | inhibition, % at 20 µM | 0.33% of 360,000 active; in the data active = inhibition above about 37%
# STEP inh: inhibitors of human striatal-enriched phosphatase STEP; P54829; recombinant STEP, OMFP fluorogenic substrate, fluorescence; 0.25% of 360,000 active; inhibition, % at 20 µM;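 active = inhibition at 20 µM, scaled per plate between control wells, above about 37%, limit read from the data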;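 also: 0% = DMSO with enzyme and substrate and 100% = substrate only without enzyme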
# Target sequence (P54829 whole entry, looked up): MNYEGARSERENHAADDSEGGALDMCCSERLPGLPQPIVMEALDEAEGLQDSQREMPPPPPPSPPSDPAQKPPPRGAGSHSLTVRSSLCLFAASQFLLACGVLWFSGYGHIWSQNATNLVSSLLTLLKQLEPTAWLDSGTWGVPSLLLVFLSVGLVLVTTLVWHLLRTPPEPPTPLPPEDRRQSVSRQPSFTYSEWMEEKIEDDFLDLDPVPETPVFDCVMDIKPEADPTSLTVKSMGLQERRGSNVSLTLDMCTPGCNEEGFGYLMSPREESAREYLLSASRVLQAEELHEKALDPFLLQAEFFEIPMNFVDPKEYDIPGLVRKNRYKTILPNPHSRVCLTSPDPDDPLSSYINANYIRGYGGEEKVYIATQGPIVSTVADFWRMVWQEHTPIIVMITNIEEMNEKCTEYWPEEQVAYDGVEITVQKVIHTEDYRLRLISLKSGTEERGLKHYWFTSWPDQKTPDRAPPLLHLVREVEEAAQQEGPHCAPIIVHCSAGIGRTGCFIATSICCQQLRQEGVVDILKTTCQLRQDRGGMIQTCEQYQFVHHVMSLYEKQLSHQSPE
#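 material = STEP tyrosine phosphatase | reagent = fluorogenic phosphatase substrate OMFP at 25 µM final | doses = single compound dose of 20 µM, 1% DMSO final | schedule = 20 min reaction, room temperature, in the dark | measured by = fluorescence, 480/540 nm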
# Scp-1 inhibitor: Scp-1 (human) phosphatase inhibition | Q9GZU7 | Recombinant Scp1, phosphopeptide, malachite green phosphate absorbance | inhibition, % at 20 µM | 0.88% of 340,000 active | AID 493091;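 active = inhibition above about 50% at 20 µM, limit read from the data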;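 also: plate controls were DMSO wells with enzyme for no effect and wells lacking enzyme for full effect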
#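 Test system – truncated SCP-1 phosphatase (76-261aa) · Reagent – Phosphorylated 17-residue peptide substrate · Incubation – 45 min room-temperature reaction, 5 min colour, 30 min stabiliser · Detection – colorimetric phosphate reagent with accelerator and stabiliser, absorbance at 630 nm · Measure – % inhibition at 20 µM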
# CASP6 VEID inh: blocks human caspase-6 cleavage activity; 0.53% of 350,000 active; inhibition, % at 12.5 µM; P55212; purified caspase-6, Z-VEID-R110 cleavage fluorescence;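 active = mean inhibition across replicates at least about 35%, with every replicate also reaching that limit, limit read from the data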;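 also: 0% = median of neutral control wells and 100% = no fluorescence left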
# * marks the source's active call; other numbers are inactive results; x = no result given. The list is not random: actives were taken first. Their share in the collection is about 1.7%.
SMILES,DNMT1 block,LMPTP block,SUMO1-SIM PPI,STEP inh,Scp-1 inhibitor,CASP6 VEID inh
COc1cccc2nc3c(C(=O)NCCN(C)C)cccc3cc12,60*,2,-34,-3,5,-74
CC(=O)N1C(=O)c2cccc3cccc(c23)C(=O)N1C(C)=O,x,x,x,x,1,x
CS(=O)(=O)c1ccc(Nc2nc(C(N)COCc3ccccc3)cs2)cc1 (stereo unspecified),-4,-1,3,-1,x,46*
CCOc1ccc(NC(=O)c2cccnc2C(=O)O)cc1,-2,-2,-1,-2,-3,x
CCOc1ccccc1NC(=O)CSc1nc(=O)n(Cc2ccncc2)c2c1CCC2,1,-1,-3,-1,-1,-1
C#CCOc1ccc(CNC[C@H]2O[C@@H](n3ccc(N)nc3=O)[C@H](O)[C@@H]2O)cc1,5,-1,3,2,x,39*
NNS(=O)(=O)c1ccc2c(c1)Cc1cc(S(=O)(=O)NN)ccc1-2,6,0,6,-1,6,48*
O=S(=O)(N/N=C\C=C\c1ccccc1)c1ccccc1,0,0,-6,-2,2,0
COc1ccc(/C=N/NC(=O)c2cccc(Br)c2)cc1CN1CCOCC1,1,1,-8,-1,-4,0
Cc1nc(S/C(=C/c2ccc(-c3ccc(C(=O)O)cc3)o2)C(=O)O)n[nH]1,28,0,8,15,75*,26
Cn1c(=O)[nH]c(=O)c2c1nc(N1CCCCC1)n2CCSc1ncccn1,-3,-2,2,0,-1,2
CC1=N/C(=C/c2ccco2)C(=O)O1,93*,-1,13,9,57*,35
Cc1ccc(S(=O)(=O)c2c(N)n(CCC(C)C)c3nc4ccccc4nc23)cc1,29,6,42*,2,-1,x
O=C(CSc1nnnn1-c1ccc(F)cc1)NNC(=O)c1ccco1,1,-1,-1,-2,12,-2
CC(C)=C1C(=O)NN(c2ccc(F)c(Cl)c2)C1=O,4,0,6,5,-3,68*
O=C1CC(c2ccc(O)c(O)c2)Oc2c1ccc(O)c2O (stereo unspecified),43,60*,20,3,53*,75*
CC1CC(=O)C2=C(C1)OC(N)=C(C#N)C2c1coc2ccccc2c1=O (stereo unspecified),1,0,2,0,-13,x
Nc1nonc1-c1nc2ccccc2n1CC(=O)N/N=C/c1ccc(-c2ccccc2C(=O)O)o1,40,3,20,3,50,60*
Cc1cc(NC(=O)CSc2nc(-c3ccco3)cc(C(F)(F)F)n2)n(-c2ccccc2)n1,-1,-2,-10,3,-9,x
CCOc1ccc2c(c1)[N+](C)(C)C(C)(C)C=C2C,-4,0,2,-1,48,0
COc1cccc(-c2nnc3n2N=C(c2cccc(Br)c2)CS3)c1,29,-3,49*,-1,-5,x
c1coc(-c2nnc(-c3ccco3)nn2)c1,116*,21,92*,91*,71*,89*
COC(=O)c1cc(C(=O)OCC(=O)NNC(=O)c2cccs2)cc([N+](=O)[O-])c1,2,0,-34,3,-9,-2
CCN(c1ccc(NC(=O)COC(=O)c2ccc([N+](=O)[O-])o2)cc1)C(C)C,-10,0,-30,-3,-3,9
O=C(O)CCCN1C(=O)/C(=C/c2ccc(-c3nc4ccccc4s3)o2)SC1=S,104*,9,34,62*,59*,x
SMILES,DNMT1 block,LMPTP block,SUMO1-SIM PPI,STEP inh,Scp-1 inhibitor,CASP6 VEID inh
S=C(Nc1ccc2c(c1)OCCO2)Nc1ccccc1Cl,1,-1,3,4,-6,-1
CC1(C)C[C@H](O)[C@]2(CO)CC[C@]3(C)C(=CCC4[C@@]5(C)CC[C@H](O)C(C)(C)C5CC[C@]43C)[C@@H]2C1 (stereo partly specified),-20,0,1,1,-1,1
Nc1ccc2c(c1)C(=O)C(=O)c1ccccc1-2,120*,48,48*,59*,5,x
CCn1cc(C(=O)NCCc2ccccc2)c(=O)c2cc(F)c(N3CCN(C)CC3)cc21,3,0,-3,-15,3,x
COCCCn1c(-c2ccccc2)nc2ccccc2c1=O,2,-2,-3,-3,-3,x
CN(Cc1cccc(F)c1)C(=O)Cc1ccc(S(=O)(=O)N2CCOCC2)s1,-2,-8,1,0,-8,-32
COc1ccc(C2/C=C\CN(C(=O)NC34CC5CC(CC(C5)C3)C4)CC(=O)N2Cc2ccc(F)cc2)cc1 (stereo unspecified),-3,2,4,0,-2,x
CCC(=O)NC(NC(=S)Nc1ccccc1Br)C(Cl)(Cl)Cl (stereo unspecified),-3,0,-1,-4,-5,59*
COc1ccc(-n2nc(C(=O)NCC(=O)NC(C)C)c3ccccc3c2=O)cc1Cl,1,-1,-22,0,5,6
O=C(O)CCC(=O)Nc1sc2c(c1C(=O)Nc1ccccc1)CCCCC2,-14,-1,1,-1,-3,47*
COC(=O)N/N=C1/C/C(=N\NC(=O)OC)c2ccccc21,-8,0,-16,3,-4,91*
COc1ccc(/C=N/OCC(=O)N=Nc2c(O)[nH]c3ccc(Br)cc23)cc1,79*,5,-9,3,-3,-3
COc1cc(/C=N/Nc2ccc(C(=O)O)cc2)ccc1O,18,3,-4,5,43,39*
O=C(OCCC12CC3CC(CC(C3)C1)C2)c1ccc(NCc2cc(O)ccc2O)cc1,6,13,0,14,70*,6
CN(C)/C=C/C(=O)c1ccc(OCCN(C)c2ccccn2)cc1,-1,51*,18,-1,-7,-4
O=C(Nc1ccc2nc(-c3ccco3)c(-c3ccco3)nc2c1)NC1CC1,93*,70*,76*,54*,92*,x
O=C(O)c1cccc(Nc2ccnc(Nc3cccc(C(=O)O)c3)n2)c1,1,1,14,2,1,35*
CCOC(=O)N1CCN(C(=O)CN(C)S(=O)(=O)c2ccc3c(c2)c(=O)n(C)c(=O)n3C)CC1,-4,-1,1,1,-7,42*
Cc1ccccc1-c1ccc(CN2C(C(C)C)C(=O)N(Cc3cn(CCC4OCCO4)nn3)CCS2(=O)=O)cc1 (stereo unspecified),-7,2,5,2,x,4
Nc1nn(-c2cccc(F)n2)cc1-c1ccccc1,2,1,47*,-1,-3,-2
N#CC1(NC(=O)COC(=O)c2ccccc2[N+](=O)[O-])CCCCC1,3,0,-15,1,-13,-3
CCn1cc(/C=C/c2cc[n+](C)cc2)c2ccccc21,26,1,-125,-14,68*,-17

# Screening data deposited in PubChem by several laboratories.
